Measured values taken from ChEMBL document CHEMBL3286372, “Design, synthesis and structure-activity relationship of novel semi-synthetic flavonoids as antiproliferative agents” (2014).

How the values were obtained:
CCRF-CEM = assay: Growth inhibition of human CCRF-CEM cells at 10 uM after 48 hrs by sulforhodamine B assay relative to control; format: functional; conditions: read-out: GI
Summary of the method: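 NCI-60 primary screen at a single dose of 10 µM with 48 h continuous exposure. Growth or viability read by sulforhodamine B protein staining and expressed as percent growth inhibition versus untreated cells.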

NCI-H460 = assay: Growth inhibition of human NCI-H460 cells at 10 uM after 48 hrs by sulforhodamine B assay relative to control; format: functional; conditions: NCI-H460, 48 h, read-out: GI
Summary of the method: (§1)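 NCI-60 primary screen at a single 10 µM dose. Continuous 48 h exposure, with growth or viability estimated by sulforhodamine B protein staining. Reported as percent growth inhibition of treated cells relative to untreated growth.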

[1] = Growth inhibition of human OVCAR4 cells after 48 hrs by coulter counting analysis; format: functional; conditions: OVCAR-4, 48 h
Summary of the method: (§2)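 Five-dose NCI-60 follow-up, 0.01–100 µM, made from DMSO stock in buffered saline (final DMSO <1%), in duplicate wells. Cells in RPMI 1640 with 10% FBS at 6×10^4 cells/ml, 37 °C, 5% CO2, 48 h. Cells diluted tenfold in saline, Coulter-counted and corrected for dilution. GI50, TGI and LC50 taken from log concentration–percent growth curves.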

[2] = Growth inhibition of human OVCAR5 cells after 48 hrs by coulter counting analysis; format: functional; conditions: OVCAR-5, 48 h; summary of the method: as §2
[3] = Growth inhibition of human OVCAR8 cells after 48 hrs by coulter counting analysis; format: functional; conditions: OVCAR-8, 48 h; summary of the method: as §2
SK-OV-3 = assay: Growth inhibition of human SKOV3 cells after 48 hrs by coulter counting analysis; format: functional; conditions: SK-OV-3, 48 h; summary of the method: as §2
786-0 = assay: Growth inhibition of human 786-0 cells after 48 hrs by coulter counting analysis; format: functional; conditions: 786-0, 48 h
Summary of the method: (§3)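 NCI five-dose screen at 0.01-100 µM, diluted from DMSO stocks in buffered saline (final DMSO <1%). Cells at 6×10^4 cells/ml in RPMI 1640 with 10% FBS, in duplicate wells, at 37 °C under 5% CO2 for 48 h. Cells diluted tenfold in saline and Coulter-counted. GI50, TGI and LC50 taken from log concentration-growth inhibition curves.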

SN12C = assay: Growth inhibition of human SN12C cells after 48 hrs by coulter counting analysis; format: functional; summary of the method: as §2
TK-10 = assay: Growth inhibition of human TK10 cells after 48 hrs by coulter counting analysis; format: functional; conditions: TK-10, 48 h
Summary of the method: (§4)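 NCI five-dose screen, 0.01-100 µM, from DMSO stocks diluted in buffer saline (final DMSO <1%). Cells grown in RPMI 1640 + 10% FBS, seeded at 6×10^4 cells/ml, in duplicate wells. Exposure 48 h at 37 °C, 5% CO2. Cells diluted 10-fold in saline and counted by Coulter counter. GI50 derived from log concentration–percent growth inhibition curves. Controls carried matching PBS/saline/DMSO.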

[4] = Growth inhibition of human UO31 cells after 48 hrs by coulter counting analysis; format: functional; conditions: UO-31, 48 h; summary of the method: as §4
DU-145 = assay: Growth inhibition of human DU145 cells after 48 hrs by coulter counting analysis; format: functional; conditions: DU-145, 48 h; summary of the method: as §3
[5] = molecular target: Cyclin-dependent kinase 2/cyclin E1 (Homo sapiens) (UniProt P24864+P24941); assay: Inhibition of CDK2/Cyclin E1 (unknown origin) at 20 uM after 30 mins by scintillation counting analysis relative to control; format: protein-complex assay
Summary of the method: (§5)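 Recombinant kinases, cloned, expressed and purified in-house. Radiometric ³³P-ATP assay with kinase at ~10-50 nM final and 1-5 µg peptide or protein substrate. Compound at 20 µM final, in duplicate. Reaction started by adding ATP, run 30 min at ambient temperature, then spotted on P81 phosphocellulose. Plates washed in 1% phosphoric acid and counted by scintillation. No-substrate blank subtracted. Result is mean % activity change versus DMSO control.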

[6] = molecular target: Cyclin-dependent kinase 4/cyclin D1 (Homo sapiens) (UniProt P11802+P24385); assay: Inhibition of CDK4/Cyclin D1 (unknown origin) at 20 uM after 30 mins by scintillation counting analysis relative to control; format: protein-complex assay; summary of the method: as §5
[7] = Growth inhibition of human NCI-ADR-RES cells at 10 uM after 48 hrs by sulforhodamine B assay relative to control; format: functional; conditions: read-out: GI; summary of the method: as §1
A549 = assay: Growth inhibition of human A549/ATCC cells after 48 hrs by coulter counting analysis; format: functional; conditions: A549, 48 h; summary of the method: as §3
[8] = Growth inhibition of human EKVX cells after 48 hrs by coulter counting analysis; format: functional; summary of the method: as §3
HOP-62 = assay: Growth inhibition of human HOP62 cells after 48 hrs by coulter counting analysis; format: functional; conditions: HOP-62, 48 h; summary of the method: as §3
COLO 205 = assay: Growth inhibition of human COLO205 cells after 48 hrs by coulter counting analysis; format: functional; conditions: COLO 205, 48 h; summary of the method: as §3
HCT-116 = assay: Growth inhibition of human HCT116 cells after 48 hrs by coulter counting analysis; format: functional; conditions: HCT-116, 48 h; summary of the method: as §3
[9] = Growth inhibition of human HCT15 cells after 48 hrs by coulter counting analysis; format: functional; conditions: HCT-15, 48 h; summary of the method: as §3
KM12 = assay: Growth inhibition of human KM12 cells after 48 hrs by coulter counting analysis; format: functional; conditions: KM12, 48 h; summary of the method: as §3
SW-620 = assay: Growth inhibition of human SW620 cells after 48 hrs by coulter counting analysis; format: functional; conditions: SW-620, 48 h; summary of the method: as §2
SF-268 = assay: Growth inhibition of human SF268 cells after 48 hrs by coulter counting analysis; format: functional; conditions: SF-268, 48 h; summary of the method: as §2
U-251 = assay: Growth inhibition of human U251 cells after 48 hrs by coulter counting analysis; format: functional; conditions: U-251, 48 h; summary of the method: as §4
Malme-3M = assay: Growth inhibition of human MALME-3M cells after 48 hrs by coulter counting analysis; format: functional; summary of the method: as §3
MDA-MB-435 = assay: Growth inhibition of human MDA-MB-435 cells after 48 hrs by coulter counting analysis; format: functional; conditions: MDA-MB-435, 48 h; summary of the method: as §3
SK-MEL-28 = assay: Growth inhibition of human SK-MEL-28 cells after 48 hrs by coulter counting analysis; format: functional; conditions: SK-MEL-28, 48 h; summary of the method: as §2
SK-MEL-5 = assay: Growth inhibition of human SK-MEL-5 cells after 48 hrs by coulter counting analysis; format: functional; conditions: SK-MEL-5, 48 h; summary of the method: as §2
[10] = Growth inhibition of human UACC257 cells after 48 hrs by coulter counting analysis; format: functional; conditions: UACC-257, 48 h; summary of the method: as §4
[11] = Growth inhibition of human UO31 cells at 10 uM after 48 hrs by sulforhodamine B assay relative to control; format: functional; conditions: UO-31, 48 h, read-out: GI
Summary of the method: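 NCI-60 primary single-dose screen at 10 µM with continuous 48 h exposure. Cell viability/growth read by sulforhodamine B protein staining. Reported as percent growth inhibition relative to untreated cells.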

C=CCc1c2c(c(OC)c3ccoc13)C(=O)/C(=C/c1ccccc1OC)O2
inhibition of growth at 10 µM (CCRF-CEM): 63%
inhibition of growth at 10 µM (NCI-H460): 69%
GI50 [1]: 3.34 µM
GI50 [2]: 3.57 µM
GI50 [3]: 3.87 µM
GI50 (SK-OV-3): 5.45 µM
GI50 (786-0): 6.29 µM
GI50 (SN12C): 4.85 µM
GI50 (TK-10): 6.5 µM
GI50 [4]: 4.98 µM
GI50 (DU-145): 3.19 µM
inhibition [5]: 0%
inhibition [6]: 9%
inhibition of growth at 10 µM [7]: 65%
GI50 (A549): 4.12 µM
GI50 [8]: 4.41 µM
GI50 (HOP-62): 4.98 µM
GI50 (COLO 205): 7.64 µM
GI50 (HCT-116): 3.29 µM
GI50 [9]: 3.6 µM
GI50 (KM12): 3.49 µM
GI50 (SW-620): 4.24 µM
GI50 (SF-268): 3.73 µM
GI50 (U-251): 3.53 µM
GI50 (Malme-3M): 19.8 µM
GI50 (MDA-MB-435): 3.12 µM
GI50 (SK-MEL-28): 5.21 µM
GI50 (SK-MEL-5): 3.91 µM
GI50 [10]: 6.41 µM

COc1c2occc2c(OC)c2c(=O)c(CN3CCOCC3)c(/C=C/c3ccc(Cl)cc3)oc12
inhibition of growth at 10 µM (CCRF-CEM): 81%
inhibition of growth at 10 µM (NCI-H460): 88%
GI50 [1]: 2.75 µM
GI50 [2]: 2.76 µM
GI50 [3]: 2.78 µM
GI50 (SK-OV-3): 3.56 µM
GI50 (786-0): 3.09 µM
GI50 (SN12C): 3.05 µM
GI50 (TK-10): 5.32 µM
GI50 (DU-145): 2.63 µM
inhibition [5]: 0%
inhibition [6]: 6%
inhibition of growth at 10 µM [11]: 61%
GI50 (A549): 2.85 µM
GI50 [8]: 2.85 µM
GI50 (HOP-62): 3.24 µM
GI50 (COLO 205): 2.76 µM
GI50 (HCT-116): 2.92 µM
GI50 [9]: 2.78 µM
GI50 (KM12): 2.1 µM
GI50 (SW-620): 3.32 µM
GI50 (SF-268): 2.81 µM
GI50 (U-251): 3.05 µM
GI50 (Malme-3M): 2.24 µM
GI50 (MDA-MB-435): 2.05 µM
GI50 (SK-MEL-28): 2.17 µM
GI50 (SK-MEL-5): 1.24 µM
GI50 [10]: 2.35 µM
